Key:
[1] = molecular target: T1, Mineralocorticoid receptor (Rattus norvegicus) (UniProt P22199); experiment: Ratio of [3H]aldosterone binding with 8*10e-8 M aldosterone to [3H]aldosterone binding with 8*10e-8 M competitor at Mineralocorticoid receptor
T1 sequence (whole entry): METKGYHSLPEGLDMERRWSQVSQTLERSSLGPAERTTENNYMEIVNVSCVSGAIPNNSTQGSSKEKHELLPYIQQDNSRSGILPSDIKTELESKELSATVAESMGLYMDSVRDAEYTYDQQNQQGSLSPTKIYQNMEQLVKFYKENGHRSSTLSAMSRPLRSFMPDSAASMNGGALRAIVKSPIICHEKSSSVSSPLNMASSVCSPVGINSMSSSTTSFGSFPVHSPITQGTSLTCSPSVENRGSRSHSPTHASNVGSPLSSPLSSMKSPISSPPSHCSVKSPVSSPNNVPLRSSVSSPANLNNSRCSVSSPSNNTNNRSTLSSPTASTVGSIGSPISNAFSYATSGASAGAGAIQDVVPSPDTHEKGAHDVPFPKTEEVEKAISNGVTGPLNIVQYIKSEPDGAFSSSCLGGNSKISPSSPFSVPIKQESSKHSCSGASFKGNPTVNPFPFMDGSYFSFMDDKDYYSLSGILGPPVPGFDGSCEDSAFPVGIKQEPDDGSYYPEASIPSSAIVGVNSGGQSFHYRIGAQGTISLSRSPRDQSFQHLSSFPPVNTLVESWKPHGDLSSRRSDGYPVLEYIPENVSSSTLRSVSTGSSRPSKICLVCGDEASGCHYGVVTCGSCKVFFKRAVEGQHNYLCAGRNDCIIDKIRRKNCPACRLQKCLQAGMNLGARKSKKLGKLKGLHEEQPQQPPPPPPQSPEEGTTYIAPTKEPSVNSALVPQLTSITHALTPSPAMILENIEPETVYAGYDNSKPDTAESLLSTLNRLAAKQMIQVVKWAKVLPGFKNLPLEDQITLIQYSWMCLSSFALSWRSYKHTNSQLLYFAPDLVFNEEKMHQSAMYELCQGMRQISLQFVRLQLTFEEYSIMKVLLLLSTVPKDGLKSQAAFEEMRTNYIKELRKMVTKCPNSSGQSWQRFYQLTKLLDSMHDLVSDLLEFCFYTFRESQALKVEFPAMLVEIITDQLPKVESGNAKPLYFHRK
In short: (§1)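 Competition binding against [3H]aldosterone at the mineralocorticoid steroid-receptor complex. Each spirolactone competitor was tested at 8 × 10^-8 M, with unlabeled aldosterone at the same concentration as reference. Incubation ran 40 min at 25 °C. Labeled aldosterone still receptor-bound afterwards was measured, and binding affinity was expressed relative to aldosterone.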

[2] = molecular target: T1, Mineralocorticoid receptor (Rattus norvegicus); experiment: Displacement of [3H]aldosterone from mineralocorticoid receptor; in short: as §1

Structure (SMILES) | Relative binding affinity [1] | Binding [2]
CC12C(=CC(=O)C3CC31)[C@@H]1C[C@@H]1C1C2CCC2(C)C1CCC21CCC(=O)O1 (some centres undefined) | 0.14 | 55%
C[C@]12CCC(=O)C=C1CC[C@@H]1[C@@H]2[C@@H](O)C[C@]2(C=O)[C@@H](C(=O)CO)CC[C@@H]12 | 1 | 7.8%
CC(=O)S[C@@H]1CC2=CC(=O)CC[C@]2(C)[C@H]2CC[C@@]3(C)[C@@H](CC[C@@]34CCC(=O)O4)[C@H]12 | 0.24 | 32.2%
C[C@]12CCC(=O)C=C1CC[C@@H]1[C@@H]2CC[C@@]2(C)[C@H]1CC[C@@]21CCC(=O)O1 | 0.22 | 36%
CC12CCC(=O)C=C1[C@@H]1C[C@@H]1C1C2CCC2(C)C1CCC21CCC(=O)O1 (some centres undefined) | 0.25 | 31.7%
CC12C(=CC(=O)C3CC31)[C@H]1CC1C1C2CCC2(C)C1CCC21CCC(=O)O1 (some centres undefined) | 0.1 | 77.6%
CC12C=CC(=O)C=C1[C@H]1CC1C1C2CCC2(C)C1CCC21CCC(=O)O1 (some centres undefined) | 0.1 | 77%
C[C@]12CCC(=O)C=C1C=C[C@@H]1[C@@H]2CC[C@@]2(C)[C@H]1CC[C@@]21CCC(=O)O1 | 0.13 | 60%
C[C@]12C=CC(=O)C=C1CCC1C2CC[C@@]2(C)C1CC[C@@]21CCC(=O)O1 (some centres undefined) | 0.15 | 53.5%
CC12C=CC(=O)C=C1C=CC1C2CCC2(C)C1CCC21CCC(=O)O1 (centres undefined) | 0.1 | 76.6%
CC12C=CC(=O)C=C1[C@H]1C[C@H]1C1C2CCC2(C)C1CCC21CCC(=O)O1 (some centres undefined) | 0.15 | 53%
CC12CCC(=O)C=C1[C@H]1C[C@H]1C1C2CCC2(C)C1CCC21CCC(=O)O1 (some centres undefined) | 0.12 | 66%
